Measurements published in ChEMBL document CHEMBL4033667, “Design, synthesis, and identification of a novel napthalamide-isoselenocyanate compound NISC-6 as a dual Topoisomerase-IIα and Akt pathway inhibitor, and evaluation of its anti-melanoma activity” (Eur J Med Chem, 2017).
The source made the active and inactive calls. The rule behind the calls is not given here.

Tests used:
UACC-903 [1] = assay: Antiproliferative activity against human UACC-903 cells harboring BRAF V600E mutant after 24 hrs by MTT assay; format: functional, cell-based; conditions: UACC-903, 24 h
In short: (§1)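 MTT viability in melanoma lines grown in DMEM with 10% FBS and pen/strep at 37 °C, 5% CO2. 3000 cells/well, settled overnight, then exposed to compound (0 to 50 µM) in triplicate for 24, 48 or 72 h. MTT (5.0 mg/mL solution) added 3 h before termination. IC50 from non-linear regression (variable slope), mean ± SD.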

UACC-903 [2] = assay: Antiproliferative activity against human UACC-903 cells harboring BRAF V600E mutant after 48 hrs by MTT assay; format: functional, cell-based; conditions: UACC-903, 48 h; in short: as §1
UACC-903 [3] = assay: Antiproliferative activity against human UACC-903 cells harboring BRAF V600E mutant after 72 hrs by MTT assay; format: functional, cell-based; conditions: UACC-903, 72 h; in short: as §1
[4] = Antiproliferative activity against human 1205 Lu cells harboring BRAF V600E mutant after 24 hrs by MTT assay; format: functional, cell-based; in short: as §1
[5] = Antiproliferative activity against human 1205 Lu cells harboring BRAF V600E mutant after 48 hrs by MTT assay; format: functional, cell-based; in short: as §1
[6] = Antiproliferative activity against human 1205 Lu cells harboring BRAF V600E mutant after 72 hrs by MTT assay; format: functional, cell-based; in short: as §1
[7] = Antiproliferative activity against human A375M cells harboring BRAF V600E mutant after 24 hrs by MTT assay; format: functional, cell-based; in short: as §1
[8] = Antiproliferative activity against human A375M cells harboring BRAF V600E mutant after 48 hrs by MTT assay; format: functional, cell-based; in short: as §1
[9] = Antiproliferative activity against human A375M cells harboring BRAF V600E mutant after 72 hrs by MTT assay; format: functional, cell-based; in short: as §1
CHL-1 [10] = assay: Antiproliferative activity against human CHL-1 cells harboring wild type BRAF after 24 hrs by MTT assay; format: functional, cell-based; conditions: CHL-1, 24 h; in short: as §1
CHL-1 [11] = assay: Antiproliferative activity against human CHL-1 cells harboring wild type BRAF after 48 hrs by MTT assay; format: functional, cell-based; conditions: CHL-1, 48 h; in short: as §1
CHL-1 [12] = assay: Antiproliferative activity against human CHL-1 cells harboring wild type BRAF after 72 hrs by MTT assay; format: functional, cell-based; conditions: CHL-1, 72 h; in short: as §1
NHDF [13] = assay: Cytotoxicity against human NHDF cells assessed as reduction in cell viability at 2.5 uM after 48 hrs by MTT assay; format: cell-based
In short: (§2)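 nHDF normal fibroblasts grown in serum-free fibroblast basal medium with growth kit and pen/strep/amphotericin B. Treated 48 h at set concentrations, with viability read by MTT assay.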

NHDF [14] = assay: Cytotoxicity against human NHDF cells assessed as reduction in cell viability at 5 uM after 48 hrs by MTT assay; format: cell-based; in short: as §2
[15] = biological target: DNA topoisomerase 2-alpha (Homo sapiens) (UniProt P11388); assay: Inhibition of human DNA topoisomerase 2alpha assessed as decrease in relaxation of supercoiled pBR322 DNA at 0.5 to 5 uM after 1 hr by ethidium bromide staining-based agarose gel electrophoresis
Chain of DNA topoisomerase 2-alpha (Homo sapiens) (P11388 whole entry): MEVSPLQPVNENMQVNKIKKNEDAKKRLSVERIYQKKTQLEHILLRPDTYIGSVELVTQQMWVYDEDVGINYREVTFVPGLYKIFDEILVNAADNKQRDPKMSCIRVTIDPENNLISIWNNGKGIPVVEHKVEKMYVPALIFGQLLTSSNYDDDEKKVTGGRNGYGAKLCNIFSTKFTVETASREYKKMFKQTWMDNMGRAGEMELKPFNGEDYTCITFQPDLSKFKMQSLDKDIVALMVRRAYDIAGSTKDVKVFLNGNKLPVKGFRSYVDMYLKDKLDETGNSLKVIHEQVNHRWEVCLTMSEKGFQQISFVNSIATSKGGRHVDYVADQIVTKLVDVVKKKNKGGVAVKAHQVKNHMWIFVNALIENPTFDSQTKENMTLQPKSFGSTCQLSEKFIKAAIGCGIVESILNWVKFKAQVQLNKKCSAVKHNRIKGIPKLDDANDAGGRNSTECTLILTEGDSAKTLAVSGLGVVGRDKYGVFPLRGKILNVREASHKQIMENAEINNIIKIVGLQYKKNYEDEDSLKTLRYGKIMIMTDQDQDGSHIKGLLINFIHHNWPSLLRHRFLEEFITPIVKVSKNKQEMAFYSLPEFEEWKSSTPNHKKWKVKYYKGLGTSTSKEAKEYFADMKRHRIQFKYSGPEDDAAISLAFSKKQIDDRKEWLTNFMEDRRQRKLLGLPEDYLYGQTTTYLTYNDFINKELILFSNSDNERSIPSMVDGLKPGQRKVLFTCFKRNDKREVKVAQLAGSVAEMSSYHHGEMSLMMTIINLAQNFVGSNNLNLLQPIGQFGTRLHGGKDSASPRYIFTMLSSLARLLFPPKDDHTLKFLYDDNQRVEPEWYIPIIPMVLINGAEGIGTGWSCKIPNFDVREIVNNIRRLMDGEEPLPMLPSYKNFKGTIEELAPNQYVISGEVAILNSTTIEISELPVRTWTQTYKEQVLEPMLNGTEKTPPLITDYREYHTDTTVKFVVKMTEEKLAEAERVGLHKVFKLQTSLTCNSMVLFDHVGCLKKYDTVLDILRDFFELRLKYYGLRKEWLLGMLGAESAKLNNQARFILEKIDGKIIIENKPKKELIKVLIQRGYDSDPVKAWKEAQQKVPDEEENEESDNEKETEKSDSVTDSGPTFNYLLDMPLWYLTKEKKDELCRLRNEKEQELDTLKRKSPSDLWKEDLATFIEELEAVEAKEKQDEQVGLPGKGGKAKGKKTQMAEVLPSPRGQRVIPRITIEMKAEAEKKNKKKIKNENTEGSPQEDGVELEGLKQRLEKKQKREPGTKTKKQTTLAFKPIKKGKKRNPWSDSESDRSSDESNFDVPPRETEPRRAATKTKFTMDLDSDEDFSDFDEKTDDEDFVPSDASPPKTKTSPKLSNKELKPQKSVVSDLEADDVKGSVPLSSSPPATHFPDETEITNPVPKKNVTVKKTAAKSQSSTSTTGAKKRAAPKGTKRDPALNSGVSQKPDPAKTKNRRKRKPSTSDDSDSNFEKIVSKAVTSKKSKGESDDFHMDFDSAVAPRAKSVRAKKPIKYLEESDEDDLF
In short: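 Kit-based relaxation assay: supercoiled plasmid DNA with 4 units of human Topo-IIα in assay buffer plus test agent or DMSO at 37 °C (1 h in legend, 30 min in methods). Stopped with 10% SDS, then proteinase K 15 min at 37 °C. Run on 1% agarose 1-2 h, ethidium bromide 2 h, destain 15 min in TAE, UV imaging.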

Row | Compound | IC50 (UACC-903 [1]) | IC50 (UACC-903 [2]) | IC50 (UACC-903 [3]) | IC50 [4] | IC50 [5] | IC50 [6] | IC50 [7] | IC50 [8] | IC50 [9] | IC50 (CHL-1 [10]) | IC50 (CHL-1 [11]) | IC50 (CHL-1 [12]) | Activity (NHDF [13]) | Activity (NHDF [14]) | inhibition [15]
1 | O=C1c2cccc3cccc(c23)C(=O)N1CCN=C=[Se] | 6.3 µM | 5.5 µM | 5.9 µM | 11 µM | 10.7 µM | 9.4 µM | 9.7 µM | 7.8 µM | 8 µM | 6.3 µM | 6.8 µM | 7.6 µM | – | – | –
2 | CN(C)CCN1C(=O)c2cccc3cc([N+](=O)[O-])cc(c23)C1=O [MITONAFIDE] | 11.4 µM | 0.8 µM | 0.5 µM | 11.1 µM | 0.9 µM | 0.6 µM | 3.8 µM | 1.5 µM | 1.3 µM | 2.8 µM | 0.9 µM | 0.5 µM | < 20% | < 20% | Active
3 | O=C1c2cccc3cc([N+](=O)[O-])cc(c23)C(=O)N1CCN=C=[Se] | 21.6 µM | 14.4 µM | 15.9 µM | 21.6 µM | 19.9 µM | 20.3 µM | 24.8 µM | 21 µM | 24 µM | 15.3 µM | 12.6 µM | 11 µM | – | – | –
4 | O=C1c2cccc3cccc(c23)C(=O)N1CCCCN=C=[Se] | 13.1 µM | 9.2 µM | 12 µM | 13.1 µM | 15.9 µM | 15.4 µM | 19.4 µM | 21 µM | 28.4 µM | 9.7 µM | 8 µM | 8.9 µM | – | – | –
5 | N=C(N)[Se]CCN1C(=O)c2cccc3cc([N+](=O)[O-])cc(c23)C1=O | > 50 µM | 18.1 µM | 14 µM | > 50 µM | > 50 µM | 39.6 µM | > 50 µM | > 50 µM | 25.8 µM | > 50 µM | 8.5 µM | 13.5 µM | – | – | –
